# Test results published in ChEMBL document CHEMBL1932953, “New anthranilic acid based antagonists with high affinity and selectivity for the human cholecystokinin receptor 1 (hCCK1-R)” (J Med Chem, 2011).
# The source made the active and inactive calls. The calls are words filed in the database; no cut-off is given here.
# How the values were obtained:
# [1] = Displacement of [125I]-BH-CCK8 from CCK2 receptor in Hartley guinea pig cerebral cortex after 120 hrs by gamma-counting; type: tissue-based, Cavia porcellus; conditions: in the assay text read “after 120 mins” for “after 120 hrs”
# How it was run: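 Cortical membranes (0.5 mg protein/ml) are incubated with 25 pM [125I]BH-CCK-8 for 120 min at 25 °C. The buffer is 10 mM Hepes, 118 mM NaCl, 4.7 mM KCl, 5 mM MgCl2, 1 mM EGTA, pH 6.5, with 0.2 mg/mL bacitracin. Samples are vacuum-filtered on GF/B and gamma-counted, with nonspecific binding defined with 1 μM CCK-8. IC50 comes from curve fitting, or ISB% is taken at the top concentration tested.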
# [2] = molecular target: T1, Cholecystokinin receptor type A (Rattus norvegicus, UniProt P30551); test: Displacement of [125I]-BH-CCK8 from CCK1 receptor in Sprague-Dawley rat pancreatic acini after 120 hrs by gamma-counting; conditions: in the assay text read “after 30 mins” for “after 120 hrs”
# T1 sequence (P30551 whole entry): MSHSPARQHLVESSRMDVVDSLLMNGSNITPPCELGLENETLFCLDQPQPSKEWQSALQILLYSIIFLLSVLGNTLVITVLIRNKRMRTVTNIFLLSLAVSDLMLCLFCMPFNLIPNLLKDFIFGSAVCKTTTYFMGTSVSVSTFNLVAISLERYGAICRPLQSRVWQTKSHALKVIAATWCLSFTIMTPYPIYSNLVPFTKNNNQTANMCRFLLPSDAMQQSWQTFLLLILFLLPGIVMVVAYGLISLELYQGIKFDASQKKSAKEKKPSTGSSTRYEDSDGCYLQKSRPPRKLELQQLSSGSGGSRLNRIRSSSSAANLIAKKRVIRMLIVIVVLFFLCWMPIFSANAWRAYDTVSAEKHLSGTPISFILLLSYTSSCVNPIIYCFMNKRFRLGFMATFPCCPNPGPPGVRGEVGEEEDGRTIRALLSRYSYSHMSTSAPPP
# How it was run: (§1)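 Rats fasted 18–24 h with free water. Acini isolated by enzymatic digestion are incubated with 25 pM [125I]BH-CCK-8 and competitors at 37 °C for 30 min in a shaking bath. Ice-cold Hepes-Ringer pH 7.4 is added, the tubes are centrifuged 5 min at 12500g, and pellet radioactivity is counted. IC50 comes from curve fitting, or ISB% is taken at the top concentration tested.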
# [3] = Apparent selectivity index, ratio of IC50 for CCK2 receptor in Hartley guinea pig cerebral cortex to IC50 for CCK1 receptor in Sprague-Dawley rat pancreatic acini; type: tissue-based
# [4] = molecular target: T2, Cholecystokinin receptor type A (Homo sapiens, UniProt P32238); test: Displacement of [125I]BH-(Thr,-Nle)-CCK-9 from human CCK1 receptor expressed in COS-7 cells after 60 mins by gamma counting; type: cell-based
# T2 sequence (P32238 whole entry): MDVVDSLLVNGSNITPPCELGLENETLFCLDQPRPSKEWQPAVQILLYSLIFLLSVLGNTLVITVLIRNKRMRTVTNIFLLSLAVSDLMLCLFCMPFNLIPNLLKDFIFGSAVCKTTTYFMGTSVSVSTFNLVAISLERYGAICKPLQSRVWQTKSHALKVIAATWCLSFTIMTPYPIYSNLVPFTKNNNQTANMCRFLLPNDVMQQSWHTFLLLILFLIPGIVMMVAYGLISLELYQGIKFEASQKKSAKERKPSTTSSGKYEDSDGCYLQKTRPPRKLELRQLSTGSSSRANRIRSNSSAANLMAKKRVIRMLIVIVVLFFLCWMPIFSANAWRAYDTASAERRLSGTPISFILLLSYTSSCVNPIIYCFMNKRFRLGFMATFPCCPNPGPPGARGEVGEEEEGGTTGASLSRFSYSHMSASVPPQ
# [5] = molecular target: T3, Gastrin/cholecystokinin type B receptor (Homo sapiens, UniProt P32239); test: Displacement of [125I]BH-(Thr,-Nle)-CCK-9 from human CCK2 receptor expressed in COS-7 cells after 60 mins by gamma counting; type: cell-based
# T3 sequence (P32239 whole entry): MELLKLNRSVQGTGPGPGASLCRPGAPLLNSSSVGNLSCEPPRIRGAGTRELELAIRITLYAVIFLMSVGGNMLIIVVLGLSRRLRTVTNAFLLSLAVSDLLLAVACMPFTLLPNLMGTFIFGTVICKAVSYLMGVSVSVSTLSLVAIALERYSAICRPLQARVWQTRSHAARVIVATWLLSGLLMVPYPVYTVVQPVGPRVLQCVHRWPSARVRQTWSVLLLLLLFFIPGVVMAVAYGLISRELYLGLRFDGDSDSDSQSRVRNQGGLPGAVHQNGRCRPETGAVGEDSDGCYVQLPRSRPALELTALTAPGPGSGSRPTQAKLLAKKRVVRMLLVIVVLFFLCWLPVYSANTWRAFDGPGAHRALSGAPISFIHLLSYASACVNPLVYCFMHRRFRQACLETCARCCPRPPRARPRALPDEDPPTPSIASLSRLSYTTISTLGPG
# Homo sapiens = species: Homo sapiens; test: Apparent selectivity index, ratio of Ki for human CCK2 receptor to Ki for human CCK1 receptor
# [6] = Antagonist activity at CCK1 receptor in Hartley guinea pig gall bladder assessed as inhibition of CCK8-induced contraction; type: functional, tissue-based, Cavia porcellus
# How it was run: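 Circular smooth-muscle strips (about 3 mm × 15 mm) in Krebs–Henseleit at 32 °C, gassed 95% O2/5% CO2, resting tension 0.5 g, isometric recording. After 60 min equilibration with washes every 15 min, antagonist or vehicle is given 5 min before a submaximal (70–80%) CCK-8 concentration. Response is % inhibition of contraction, and IC50 comes from the regression line.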
# [7] = molecular target: T4, Cholecystokinin receptor type A (Homo sapiens) (UniProt P32238); test: Antagonist activity at human CCK1 receptor expressed in COS7 cells assessed as inhibition of (Thr,Nle)-CCK9-induced inositol phosphate production using myo-2-[3H]inositol after 60 mins by scintillation counting; type: functional, cell-based; conditions: COS-7
# T4 sequence (whole entry): T2 sequence (P32238 whole entry)
# How it was run: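 COS-7 cells transiently transfected (DEAE-dextran) with receptor cDNA are labelled overnight with 2 μCi/ml myo-2-[3H]inositol. They are preincubated 30 min in DMEM with 20 mM LiCl at 37 °C, then incubated 60 min at 37 °C in PI buffer pH 7.45 with ligands at various concentrations. Inositol phosphates are separated on Dowex AG 1-X8 formate columns and counted by β scintillation.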
# [8] = molecular target: T5, Cholecystokinin receptor type A (Rattus norvegicus) (UniProt P30551); test: Displacement of [125I]-BH-CCK8 from CCK1 receptor in Sprague-Dawley rat pancreatic acini at 3 uM after 120 hrs by gamma-counting; conditions: in the assay text read “after 30 mins” for “after 120 hrs”; how it was run: as §1
# T5 sequence (whole entry): T1 sequence (P30551 whole entry)
# [9] = molecular target: T2, Cholecystokinin receptor type A; test: Displacement of [3H]-SR-27897 from wild type human CCK1 receptor expressed in COS7 cells after 60 mins […]; type: cell-based, COS-7
# How it was run: (§2)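 Wild-type or mutant receptor cDNA in pRFE-Neo (2 μg/plate) was transiently transfected into COS-7 cells by modified DEAE-dextran, and cells were replated 24 h later. After about 24 h more, cells were incubated 60 min at 37 °C in DMEM with 0.1% BSA, 1.83 nM [3H]SR-27,897 and competitors. Cells were washed in cold PBS with 2% BSA, lysed in 0.1 N NaOH, and counted by scintillation. Values are mean ± SEM, at least three experiments in duplicate.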
# [10] = molecular target: Cholecystokinin receptor type A (Homo sapiens, UniProt P32238, W39A); test: Displacement of [3H]-SR-27897 from human CCK1 W39A mutant receptor expressed in COS7 cells after 60 mins […]; type: cell-based, COS-7; how it was run: as §2
# Cholecystokinin receptor type A (Homo sapiens, UniProt P32238, W39A), sequence (P32238 whole entry W39A): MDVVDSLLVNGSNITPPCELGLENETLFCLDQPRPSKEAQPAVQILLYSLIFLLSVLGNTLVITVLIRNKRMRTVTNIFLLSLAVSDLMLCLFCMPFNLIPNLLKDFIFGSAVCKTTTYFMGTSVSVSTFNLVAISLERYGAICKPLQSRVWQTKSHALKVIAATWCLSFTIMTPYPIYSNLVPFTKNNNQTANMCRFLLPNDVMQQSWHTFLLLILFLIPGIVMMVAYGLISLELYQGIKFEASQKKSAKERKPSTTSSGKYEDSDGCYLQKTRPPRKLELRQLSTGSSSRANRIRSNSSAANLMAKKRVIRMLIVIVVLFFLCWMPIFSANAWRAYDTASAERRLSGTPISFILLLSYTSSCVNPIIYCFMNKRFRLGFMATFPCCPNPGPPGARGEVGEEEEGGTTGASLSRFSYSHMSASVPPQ
# [11] = molecular target: Cholecystokinin receptor type A (Homo sapiens, UniProt P32238, F107A); test: Displacement of [3H]-SR-27897 from human CCK1 F107A mutant receptor expressed in COS7 cells after 60 mins […]; type: cell-based, COS-7; how it was run: as §2
# Cholecystokinin receptor type A (Homo sapiens, UniProt P32238, F107A), sequence (P32238 whole entry F107A): as the sequence (P32238 whole entry W39A) above, with A39W, F107A counted along it
# [12] = molecular target: Cholecystokinin receptor type A (Homo sapiens, UniProt P32238, M195A); test: Displacement of [3H]-SR-27897 from human CCK1 M195A mutant receptor expressed in COS7 cells after 60 mins […]; type: cell-based, COS-7; how it was run: as §2
# Cholecystokinin receptor type A (Homo sapiens, UniProt P32238, M195A), sequence (P32238 whole entry M195A): as the sequence (P32238 whole entry W39A) above, with A39W, M195A counted along it
# [13] = molecular target: Cholecystokinin receptor type A (Homo sapiens, UniProt P32238, R197A); test: Displacement of [3H]-SR-27897 from human CCK1 R197A mutant receptor expressed in COS7 cells after 60 mins […]; type: cell-based, COS-7; how it was run: as §2
# Cholecystokinin receptor type A (Homo sapiens, UniProt P32238, R197A), sequence (P32238 whole entry R197A): as the sequence (P32238 whole entry W39A) above, with A39W, R197A counted along it
# [14] = molecular target: Cholecystokinin receptor type A (Homo sapiens, UniProt P32238, R336A); test: Displacement of [3H]-SR-27897 from human CCK1 R336A mutant receptor expressed in COS7 cells after 60 mins […]; type: cell-based, COS-7; how it was run: as §2
# Cholecystokinin receptor type A (Homo sapiens, UniProt P32238, R336A), sequence (P32238 whole entry R336A): as the sequence (P32238 whole entry W39A) above, with A39W, R336A counted along it
# [15] = molecular target: Cholecystokinin receptor type A (Homo sapiens, UniProt P32238, F330A); test: Displacement of [3H]-SR-27897 from human CCK1 F330A mutant receptor expressed in COS7 cells after 60 mins […]; type: cell-based, COS-7; how it was run: as §2
# Cholecystokinin receptor type A (Homo sapiens, UniProt P32238, F330A), sequence (P32238 whole entry F330A): as the sequence (P32238 whole entry W39A) above, with A39W, F330A counted along it
# [16] = molecular target: Cholecystokinin receptor type A (Homo sapiens, UniProt P32238, I352A); test: Displacement of [3H]-SR-27897 from human CCK1 I352A mutant receptor expressed in COS7 cells after 60 mins […]; type: cell-based, COS-7; how it was run: as §2
# Cholecystokinin receptor type A (Homo sapiens, UniProt P32238, I352A), sequence (P32238 whole entry I352A): as the sequence (P32238 whole entry W39A) above, with A39W, I352A counted along it
# [17] = molecular target: T2, Cholecystokinin receptor type A; test: Displacement of [125I]-BH-JMV-179 from wild type human CCK1 receptor expressed in COS7 cells after 60 mins by gamma counting; type: cell-based, COS-7
# How it was run: (§3)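 Transiently transfected COS-7 cells (DMEM, 5% FCS, 37 °C, 5% CO2) were given 2 μg/plate pRFE-Neo vector carrying wild-type or mutant receptor cDNA by modified DEAE-dextran, then replated after 24 h. About 24 h later, cells were washed (PBS pH 6.95, 0.1% BSA) and incubated 60 min at 37 °C with 71 pM 125I-BH-(Thr,Nle)CCK-9 ± competitors. After cold washes, cells were lysed in 0.1 N NaOH and gamma-counted.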
# [18] = molecular target: Cholecystokinin receptor type A (Homo sapiens, UniProt P32238, N333A); test: Displacement of [125I]-BH-JMV-179 from human CCK1 receptor N333A mutant expressed in COS7 cells after 60 mins by gamma counting; type: cell-based, COS-7; how it was run: as §3
# Cholecystokinin receptor type A (Homo sapiens, UniProt P32238, N333A), sequence (P32238 whole entry N333A): as the sequence (P32238 whole entry W39A) above, with A39W, N333A counted along it
# Cavia porcellus [19] = test: Inhibition of CCK8-induced gall bladder contraction in iv dosed Hartley guinea pig administered 2 mins before CCK8 challenge; type: functional; conditions: read-out: ID50 (the source's name)
# How it was run: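 Male Hartley guinea pigs (400–450 g) are fasted 48 h and anaesthetised with urethane 1.5 g/kg ip. Jugular vein and trachea are cannulated. Test agents are given iv at different doses 2 min before CCK-8 10 ng/kg iv. The read-out is % reduction of contraction area, and […] comes from the regression of inhibition against log dose.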
# [20] = molecular target: T5, Cholecystokinin receptor type A (Rattus norvegicus); test: Displacement of [125I]-BH-CCK8 from CCK1 receptor in Sprague-Dawley rat pancreatic acini at 10 uM after 120 hrs by gamma-counting; conditions: in the assay text read “after 30 mins” for “after 120 hrs”; how it was run: as §1
# Cavia porcellus [21] = species: Cavia porcellus; test: Displacement of [125I]-BH-CCK8 from CCK2 receptor in Hartley guinea pig cerebral cortex at 30 uM […] by gamma-counting; type: tissue-based
smiles,measurement,setting,value
O=C(Nc1ccccc1C(=O)NC(CCc1ccccc1)C(=O)O)c1cc2ccccc2[nH]1 (racemic),IC50,[1]; read-out: IC50,5100 nM
same,IC50,[2],15.7 nM
same,Ratio IC50,[3],324
same,Ki,[4],3.9 nM
same,Ki,[5],15300 nM
same,Ratio Ki,Homo sapiens,3900
same,IC50,[6],48.9 nM
same,inhibition,[7],Active
NC(=O)C(CCc1ccccc1)NC(=O)c1ccccc1NC(=O)c1cc2ccccc2[nH]1 (racemic),inhibition,[8],inactive
O=C(Nc1ccccc1C(=O)N[C@@H](CCc1ccccc1)C(=O)O)c1cc2ccccc2[nH]1,IC50,[1]; read-out: IC50,7900 nM
same,IC50,[2],313 nM
same,Ki,[4],973 nM
same,Ki,[5],1000 nM
same,IC50,[6],420 nM
same,inhibition,[7],Active
O=C(Nc1ccccc1C(=O)NC(Cc1ccccc1)C(=O)O)c1cc2ccccc2[nH]1 (racemic),IC50,[1]; read-out: IC50,16400 nM
same,Ratio IC50,[3],83
same,Ki,[4],59.8 nM
same,Ki,[5],22000 nM
same,Ratio Ki,Homo sapiens,368
O=C(Nc1ccccc1C(=O)N[C@H](CCc1ccccc1)C(=O)O)c1cc2ccccc2[nH]1,IC50,[1]; read-out: IC50,3800 nM
same,IC50,[2],9.5 nM
same,Ki,[4],2.3 nM
same,Ki,[5],1000 nM
same,IC50,[6],43.9 nM
same,inhibition,[7],Active
same,Ki,[9],5.8 nM
same,Ki,[10],3.7 nM
same,Ki,[11],3.8 nM
same,Ki,[12],7.6 nM
same,Ki,[13],19.6 nM
same,Ki,[14],522 nM
same,Ki,[15],4.9 nM
same,Ki,[16],39.1 nM
same,Ki,[17],0.32 nM
same,Ki,[18],5 nM
same,ED50,Cavia porcellus [19],0.35 µmol/kg
CCOC(=O)C(CCc1ccccc1)NC(=O)c1ccccc1NC(=O)c1cc2ccccc2[nH]1 (racemic),IC50,[1],Not Active
same,inhibition,[8],24%
CC(CCc1ccccc1)NC(=O)c1ccccc1NC(=O)c1cc2ccccc2[nH]1 (racemic),IC50,[1],Not Active
same,inhibition,[20],36%
O=C(Nc1ccccc1C(=O)NC(CCCc1ccccc1)C(=O)O)c1cc2ccccc2[nH]1 (racemic),IC50,[1]; read-out: IC50,600 nM
same,IC50,[2],107 nM
same,Ratio IC50,[3],6
O=C(Nc1ccccc1NC(=O)C(CCc1ccccc1)C(=O)O)c1cc2ccccc2[nH]1 (racemic),IC50,[1]; read-out: IC50,6200 nM
same,IC50,[2],717 nM
same,Ratio IC50,[3],8
O=C(Nc1ccccc1C(=O)NC(CCCCc1ccccc1)C(=O)O)c1cc2ccccc2[nH]1 (racemic),inhibition,[20],39%
O=C(Nc1ccccc1C(=O)NC(C(=O)O)c1ccccc1)c1cc2ccccc2[nH]1 (racemic),IC50,[2],317 nM
O=C(Nc1ccccc1C(=O)NC(CCc1ccccc1)C(=O)NO)c1cc2ccccc2[nH]1 (racemic),IC50,[2],419 nM
same,inhibition,Cavia porcellus [21],37%
